Measurements pooled from the literature.
Lines come from different studies, so protocols differ.
Tested at: 1 µM
PIK3CA E545A: Phosphatidylinositol 4,5-bisphosphate 3-kinase catalytic subunit alpha isoform (PIK3CA, Homo sapiens, UniProt P42336, E545A)
PIK3CA H1047Y: Phosphatidylinositol 4,5-bisphosphate 3-kinase catalytic subunit alpha isoform (PIK3CA, Homo sapiens, UniProt P42336, H1047Y)
PIK3CA Q546K: Phosphatidylinositol 4,5-bisphosphate 3-kinase catalytic subunit alpha isoform (PIK3CA, Homo sapiens, UniProt P42336, Q546K)
PIK3CA I800L: Phosphatidylinositol 4,5-bisphosphate 3-kinase catalytic subunit alpha isoform (PIK3CA, Homo sapiens, UniProt P42336, I800L)
PIK3CA C420R: Phosphatidylinositol 4,5-bisphosphate 3-kinase catalytic subunit alpha isoform (PIK3CA, Homo sapiens, UniProt P42336, C420R)
PIK3CA: Phosphatidylinositol 4,5-bisphosphate 3-kinase catalytic subunit alpha isoform (PIK3CA, Homo sapiens, UniProt P42336)

Compound | target | test | remaining binding
Cc1cnn2ncc(-c3ccnc(N(C)C)n3)c2c1 | PIK3CA E545A | binding | 100%
C=CC(=O)N1CCC(C(=O)NCC(=O)N2CCN(c3nc(-c4cnc(N)nc4C(F)F)nc(N4CCOCC4)n3)CC2)CC1 | PIK3CA H1047Y | binding, competition with immobilised ligand | 5.9%
CC(C)(O)c1cncc(-c2nc3ccc(F)cc3n2C2CC2)c1 | Phosphatidylinositol 4,5-bisphosphate 3-kinase catalytic subunit alpha isoform (PIK3CA, Homo sapiens, UniProt P42336, M1043I) | cell-free assay, competition with immobilised ligand | 100%
O=C(NCC1CCOCC1)c1n[nH]cc1NC(=O)c1c(F)cccc1F | PIK3CA H1047Y | binding, competition with immobilised ligand | 100%
CCN1CCN(Cc2ccc(C(=O)Nc3ccc(C)c(Oc4ccc5c(c4)CC(=O)N5)c3)cc2C(F)(F)F)CC1 | PIK3CA Q546K | binding, competition with immobilised ligand | 100%
Cc1cnc(Nc2ccc(C(=O)N3CCC(N4CCCC4)CC3)cc2)nc1-c1cc2ccccc2s1 | Phosphatidylinositol 4,5-bisphosphate 3-kinase catalytic subunit alpha isoform (PIK3CA, Homo sapiens, UniProt P42336, H1047L) | binding, competition with immobilised ligand | 97%
CC1CCCN1c1nccc(-c2cnn3ncccc23)n1 (centres unmarked) | PIK3CA I800L | binding | 88%
Nc1ncc2c(n1)-c1c([nH]c3ccc(C#CC4CC4)cc13)CCCC2 | PIK3CA H1047Y | binding, competition with immobilised ligand | 75%
c1cnn2ncc(-c3ccnc(N4CCC45COC5)n3)c2c1 | PIK3CA C420R | binding | 71%
CNC(=O)[C@@H]1CC[C@@H](n2c(-c3ccc4cnccc4c3)nc3ccc(C(=O)NCc4cccc(C(N)=O)c4)cc32)C1 | PIK3CA Q546K | binding, competition with immobilised ligand | 100%
COc1cccc(CNC(=O)c2nc3scc(COCc4ccc(C(=O)O)cc4)c3c(=O)[nH]2)c1 | PIK3CA I800L | cell-free assay, competition with immobilised ligand | 77.2%
CN(C)c1nccc(-c2cnc3ncccn23)n1 | PIK3CA | binding | 71%
Cc1nc(Cc2cccc(C(F)(F)F)c2)sc1-c1ccc(C(N)=O)nc1 | PIK3CA E545A | cell-free assay, competition with immobilised ligand | 100%
N[C@@H]1CCN(c2nccc(-c3cnn4ncccc34)n2)C1 | Phosphatidylinositol 4,5-bisphosphate 3-kinase catalytic subunit alpha isoform (PIK3CA, Homo sapiens, UniProt P42336, E542K) | binding | 80%
O=C(Nc1cnc(Oc2ccc(F)cc2)nc1)N1CCc2ncccc2[C@@H]1c1ccc(F)cc1 | PIK3CA H1047Y | cell-free assay, competition with immobilised ligand | 100%
O=C(c1ccc(Nc2ncc(Cl)c(-c3ccc(Cl)s3)n2)cc1)N1CCC(N2CCCC2)CC1 | PIK3CA C420R | binding, competition with immobilised ligand | 100%
O=C(O)[C@@H]1[C@@H](Cn2nnc3ccccc3c2=O)CC[C@H]1C(=O)c1ccc(OCCC2CCOCC2)cc1 | PIK3CA | cell-free assay, competition with immobilised ligand | 100%
C[C@@H]1CCN(c2nccc(-c3cnn4ncccc34)n2)C1 | PIK3CA | binding | 100%
CCOCCn1cc(C(=O)Nc2ccc(-n3nc(-c4cccnc4)cc3C(F)(F)F)cn2)ccc1=O | Phosphatidylinositol 4,5-bisphosphate 3-kinase catalytic subunit alpha isoform (PIK3CA, Homo sapiens, UniProt P42336, E545K) | cell-free assay, competition with immobilised ligand | 96%
COc1cnc(Nc2cccc(S(N)(=O)=O)c2)nc1N1CCN(c2ccccc2)C(=O)C1 | PIK3CA C420R | binding, competition with immobilised ligand | 95%
